The record followed here is ChEMBL document CHEMBL5252513, “Identification of a Benzoisoxazoloazepine Inhibitor (CPI-0610) of the Bromodomain and Extra-Terminal (BET) Family as a Candidate for Human Clinical Trials” (J Med Chem, 2016).

A short description of data set [1]: Half life in rat plasma at 1 mg/kg,iv. The data set is classed as ADME, organism-based.
Data set [2] in a line: Total clearance in rat at 1 mg/kg,iv. The data set is classed as ADME, organism-based. The following applies: in vivo.
The nature of data set [3]: Toxicity in rat assessed as degeneration of testicular seminiferous epithelium at 2 to 20 mg/kg,po QD consecutive for 14 days followed by 2 weeks recovery period. Format: organism-based. The following applies: in vivo, 336 h, dose 2-20 mg/kg, time 14 day. In outline: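 Oral suspension given once daily for 14 consecutive days (rat 2, 6, 20 mg/kg; dog 2, 4, 6 mg/kg) in dose range-finding and GLP repeat-dose studies, GLP arms with an added 2-week recovery period; histopathology and clinical pathology findings recorded.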

A short description of data set [4]: Protein binding in rat plasma. The data set is classed as ADME, cell-free. The following applies: read-out: PPB (converted).

In the case of `Cc1noc2c1-c1ccccc1C(c1ccc(Cl)cc1)=N[C@H]2CC(N)=O` [PELABRESIB], the half-life in data set [1] was 55.8 min. The clearance in data set [2] was 20 mL/min/kg. In data set [3], the Activity entry is on record as “Toxic”. Further, in data set [4], the fraction unbound is 0.07.
